Test [1] relates to Canis familiaris. The experiment in a line: Hemodynamic effect in sinoaortic- deafferented hypertensive dog measured as mean arterial BP after 0 min of 5 mg/kg dose. It is filed as functional, Canis lupus familiaris.
The subject of test [2] is Canis familiaris. The experiment in a line: Hemodynamic effect in sinoaortic- deafferented hypertensive dog measured as mean arterial BP after 30 min of 5 mg/kg dose. It counts as functional, Canis lupus familiaris.
Test [3] has as its system Canis familiaris. Kind of test: Hemodynamic effect in sinoaortic- deafferented hypertensive dog measured as mean arterial BP after 5 min of 5 mg/kg dose. It counts as functional, Canis lupus familiaris.
For test [4], the system named is Canis familiaris. The experiment in a line: Hemodynamic effect in sinoaortic- deafferented hypertensive dog measured as mean arterial BP after 60 min of 5 mg/kg dose. It is filed as functional, Canis lupus familiaris.
Test [5] relates to Canis familiaris. Kind of test: Mean arterial BP after administration at a dose of 10 mg/kg iv. It is filed as functional, Canis lupus familiaris.
For test [6], the system named is Canis familiaris. The experiment in a line: Mean arterial BP before administration at a dose of 10 mg/kg iv. It counts as functional, Canis lupus familiaris.
Test [7] deals with Canis familiaris. The experiment in a line: effect of compound at a dose of 10 mg/kg iv, on standard cardiovascular in anesthetized normotensive dogs after administration of carbachol. It counts as functional, Canis lupus familiaris, Heart. In outline: (§1)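 Bilateral vagotomy was performed. BP was recorded via a femoral artery, with iv dosing via a femoral vein; BP and heart rate were recorded continuously. Each iv challenge was given twice before test drug and once after. Challenge doses were epinephrine and norepinephrine 0.5–1.0 μg/kg, and isoproterenol and carbachol 0.25 μg/kg.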

In test [8] the test system is Canis familiaris. Kind of test: effect of compound at a dose of 10 mg/kg iv, on standard cardiovascular in anesthetized normotensive dogs after administration of epinephrine. It is filed as functional, Canis lupus familiaris, Heart. In outline:
as §1

In test [9] the test system is Canis familiaris. The experiment in a line: effect of compound at a dose of 10 mg/kg iv, on standard cardiovascular in anesthetized normotensive dogs after administration of isoproterenol. It is filed as functional, Canis lupus familiaris, Heart. In a few lines:
as §1

Test [10] has as its system Canis familiaris. Kind of test: effect of compound at a dose of 10 mg/kg iv, on standard cardiovascular in anesthetized normotensive dogs after administration of norepinephrine. It is filed as functional, Canis lupus familiaris, Heart. In a few lines:
as §1

Test [11] has as its system Canis familiaris. The experiment in a line: effect of compound at a dose of 10 mg/kg iv, on standard cardiovascular in anesthetized normotensive dogs after administration of tyramine. It counts as functional, Canis lupus familiaris, Heart.
Test [12] relates to Canis familiaris. Kind of test: effect of compound at a dose of 10 mg/kg iv, on standard cardiovascular in anesthetized normotensive dogs before administration of carbachol. It is filed as functional, Canis lupus familiaris, Heart. In a few lines:
as §1

The test system of test [13] is Canis familiaris. Kind of test: effect of compound at a dose of 10 mg/kg iv, on standard cardiovascular in anesthetized normotensive dogs before administration of epinephrine. It is filed as functional, Canis lupus familiaris, Heart. In a few lines:
as §1

The subject of test [14] is Canis familiaris. The experiment in a line: effect of compound at a dose of 10 mg/kg iv, on standard cardiovascular in anesthetized normotensive dogs before administration of isoproterenol. It is filed as functional, Canis lupus familiaris, Heart. In a few lines:
as §1

Test [15] relates to Canis familiaris. The experiment in a line: effect of compound at a dose of 10 mg/kg iv, on standard cardiovascular in anesthetized normotensive dogs before administration of norepinephrine. It counts as functional, Canis lupus familiaris, Heart. In outline:
as §1

Test [16] concerns Canis familiaris. The experiment in a line: effect of compound at a dose of 10 mg/kg iv, on standard cardiovascular in anesthetized normotensive dogs before administration of tyramine. It counts as functional, Canis lupus familiaris, Heart.
Test [17] relates to Canis familiaris. Kind of test: Mean heart rate after administration at a dose of 10 mg/kg iv. It is filed as functional, Canis lupus familiaris.
In test [18] the test system is Canis familiaris. The experiment in a line: Mean heart rate before administration at a dose of 10 mg/kg iv. It counts as functional, Canis lupus familiaris.
The test system of test [19] is Canis familiaris. Kind of test: Hemodynamic effect in sinoaortic- deafferented hypertensive dog measured as heart rate after 0 min of 5 mg/kg dose. It is filed as functional, Canis lupus familiaris.
Test [20] deals with Canis familiaris. Kind of test: Hemodynamic effect in sinoaortic- deafferented hypertensive dog measured as heart rate after 30 min of 5 mg/kg dose. It is filed as functional, Canis lupus familiaris.
The subject of test [21] is Canis familiaris. The experiment in a line: Hemodynamic effect in sinoaortic- deafferented hypertensive dog measured as heart rate after 5 min of 5 mg/kg dose. It is filed as functional, Canis lupus familiaris.
In test [22] the test system is Canis familiaris. Kind of test: Hemodynamic effect in sinoaortic- deafferented hypertensive dog measured as heart rate after 60 min of 5 mg/kg dose. It counts as functional, Canis lupus familiaris.
The species named for test [23] is Rattus norvegicus. The experiment in a line: hypotensive activity in renal hypertensive rats by using tail-cuff method measured as BP on day/h postdrug. It counts as functional, Blood. In outline: (§2)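 Renal hypertension (modified Grollman) was made in male Sprague-Dawley rats under pentobarbital sodium 50 mg/kg ip. The right kidney was removed, and silk sutures around both poles of the left kidney constricted the parenchyma. After 3 weeks of stabilization, rats with systolic BP >150 mmHg were used. Compounds were given orally. Systolic BP was measured by tail-cuff predose and at the stated day/h after dosing.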

The species named for test [24] is Rattus norvegicus. Kind of test: hypotensive activity in renal hypertensive rats by using tail-cuff method measured as initial BP. It is filed as functional, Blood. In a few lines:
as §2

Test [25] is filed under the species Rattus norvegicus. Kind of test: Oral hypotensive activity in spontaneously hypertensive rats by using tail-cuff method measured as the initial BP. It is filed as functional, Blood. In outline: (§3)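 Okamoto-Aoki strain spontaneously hypertensive rats. Compounds were suspended in distilled water with Tween 80 and given orally every day at 50, 30, 10 or 3 mg/kg. Systolic BP was measured by tail-cuff plethysmography on day 1 (predose and 2 h), day 3 (predose and 2 h) and day 5 (predose, 2 and 4 h). The screen used 4 rats; dose-response used 4–8 rats per dose.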

Test [26] has as its system Rattus norvegicus. Kind of test: Oral hypotensive activity in spontaneously hypertensive rats by using tail-cuff method measured as change in systolic BP at the dose of 50 mg/kg po. It counts as functional, Blood. In a few lines: as §3
The species named for test [27] is Rattus norvegicus. Kind of test: Hypotensive activity in renal hypertensive rats by using tail-cuff method measured as BP on day/h postdrug. It is filed as functional, Blood. In a few lines: (§4)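 Renal hypertension made in male Sprague-Dawley rats (Grollman modification). Under pentobarbital (50 mg/kg ip), the right kidney was removed and silk sutures tied around both poles of the left kidney to constrict it. After 3 weeks, rats with systolic BP >150 mmHg were used. Compound given po daily to 4 rats. Systolic BP by tail-cuff plethysmography at the listed day/hour after dosing.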

The species entered for test [28] is Rattus norvegicus. Kind of test: Hypotensive activity in renal hypertensive rats by using tail-cuff method measured as change in BP on day/h postdrug. It counts as functional, Blood. In a few lines: as §4
Test [29] is filed under the species Rattus norvegicus. The experiment in a line: Oral hypotensive activity in spontaneously hypertensive rats by using tail-cuff method measured as change in systolic BP. It is filed as functional, Blood. In outline:
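Okamoto-Aoki spontaneously hypertensive rats. Compound suspended in distilled water with Tween 80, given po daily, screening dose 50 mg/kg, dose-response at 50, 30, 10 or 3 mg/kg unless stated. Systolic BP by tail-cuff plethysmography on day 1 predose and 2 h, day 3 predose and 2 h, and day 5 predose, 2 and 4 h. Reported as peak decrease on day 3 (or day 5) at 2 h ± SEM. n = 4 in screen, 4–8 per dose.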

Test [30] has as its system Rattus norvegicus. The experiment in a line: Oral hypotensive activity in spontaneously hypertensive rats by using tail-cuff method measured as change in systolic BP at the dose of 30 mg/kg po. It counts as functional, Blood. In a few lines: as §3
The subject of test [31] is Canis familiaris. The experiment in a line: Hemodynamic effect in sinoaortic- deafferented hypertensive dog measured as cardiac output after 0 min of 10 mg/kg.
In test [32] the test system is Canis familiaris. The experiment in a line: Hemodynamic effect in sinoaortic- deafferented hypertensive dog measured as cardiac output after 5 min of 10 mg/kg.
The test system of test [33] is Canis familiaris. The experiment in a line: Hemodynamic effect in sinoaortic- deafferented hypertensive dog measured as cardiac output after 30 min of 10 mg/kg.
In test [34] the test system is Canis familiaris. The experiment in a line: Hemodynamic effect in sinoaortic- deafferented hypertensive dog measured as cardiac output after 60 min of 10 mg/kg.
In test [35] the test system is Canis familiaris. The experiment in a line: Hemodynamic effect in sinoaortic- deafferented hypertensive dog measured as left ventricular pressure after 0 min of 10 mg/kg.
Test [36] has as its system Canis familiaris. The experiment in a line: Hemodynamic effect in sinoaortic- deafferented hypertensive dog measured as left ventricular pressure after 5 min of 10 mg/kg.
For test [37], the system named is Canis familiaris. The experiment in a line: Hemodynamic effect in sinoaortic- deafferented hypertensive dog measured as left ventricular pressure after 30 min of 10 mg/kg.
The test system of test [38] is Canis familiaris. Kind of test: Hemodynamic effect in sinoaortic- deafferented hypertensive dog measured as left ventricular pressure after 60 min of 10 mg/kg.
In test [39] the test system is Rattus norvegicus. The experiment in a line: Oral hypotensive activity in spontaneously hypertensive rats by using tail-cuff method measured as change in systolic BP at the dose of 10 mg/kg po. It is filed as functional, Blood. In a few lines: (§5)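 SHR of the Okamoto-Aoki strain, dosed orally every day with compound suspended in distilled water with Tween 80. Systolic pressure was taken by tail-cuff plethysmography on day 1 (predose, 2 h), day 3 (predose, 2 h) and day 5 (predose, 2 and 4 h). Initial BP is the pretreatment systolic pressure, with 4–8 rats per dose in the dose-response screen.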

Test [40] relates to Rattus norvegicus. Kind of test: Oral hypotensive activity in spontaneously hypertensive rats by using tail-cuff method measured as change in systolic BP at the dose of 25 mg/kg po. It counts as functional, Blood. In outline:
as §5

SMILES strings stand for the structures. Several values for one entry are separate records, joined by “and”; a condition that tells them apart may be missing. Equal values may be shown once.

As for `CCN1CCC2(CC1)Oc1ccccc1C2n1cccc1` (stereo not drawn), the BP in test [1] was determined as 165 mmHg; in [2], 98 mmHg; in [3], 121 mmHg; in test [4], 103 mmHg; in [5], 106.3 mmHg; in test [6], 132.7 mmHg. Moreover, the BP was -37 mmHg in [7]; 59.7 mmHg in test [8]; -39.3 mmHg in test [9]; 66 mmHg in test [10]; 84.3 mmHg in test [11]; -52 mmHg in test [12]. Besides, the BP is 44.8 mmHg in [13]; -34.3 mmHg in test [14]; 56.7 mmHg in test [15]; 64.3 mmHg in test [16]; 131 mmHg and 113 mmHg and 116 mmHg and 129 mmHg in test [23]; 162 mmHg in test [24]. For the same compound, the BP in test [25] is 180 mmHg and 214 mmHg; in test [26] it was 187 mmHg; in test [27], 110 mmHg; in test [30] it was 187 mmHg. The Rate was 126 beats min-1 in test [17]; 167 beats min-1 in test [18]; 170 beats min-1 in [19]; 126 beats min-1 in test [20]; 134 beats min-1 in [21]; 132 beats min-1 in test [22]. The Delta blood pressure in test [26] is 71 mmHg; in test [28], 31 mmHg and 52 mmHg and 49 mmHg and 46 mmHg and 33 mmHg; in test [29], 27 mmHg and 38 mmHg; in [30] it was 71 mmHg. Also, the Cardiac output stood at 2120 mL/min in test [31], 1600 mL/min in [32], 1530 mL/min in test [33] and 1600 mL/min in test [34]. Also, the dP/dt in [35] was 27.2 1/Pmax; in test [36], 20.3 1/Pmax; in test [37], 21.2 1/Pmax; in test [38] it was 25.6 1/Pmax.
In turn, `O=C(CCCN1CCC2(CC1)Oc1ccccc1C2n1cccc1)c1ccc(F)cc1` (stereo not drawn) displayed a BP in [25] of 199 mmHg. In addition, the Delta blood pressure in test [29] is 37 mmHg.
The like results for `CCCN1CCC2(CC1)Oc1ccccc1C2n1cccc1` (stereo not drawn) were, in that order, 177 mmHg and 14 mmHg.
In test [25], `N/C(=N\O)N1CCC2(CC1)Oc1ccccc1C2n1cccc1` (stereo not drawn) showed a BP of 209 mmHg. In test [29], this compound yielded a Delta blood pressure of 24 mmHg.
Consider `c1ccc2c(c1)OC1(CCNCC1)C2n1cccc1` (stereo not drawn), for which the results for the BP in test [39], in [40] and in test [26] were 198 mmHg, 200 mmHg and 189 mmHg, respectively. For the same compound, the Delta blood pressure in test [39] came out at 33 mmHg; in test [40], 49 mmHg; in test [26], 43 mmHg.
For `c1ccc(CCN2CCC3(CC2)Oc2ccccc2C3n2cccc2)cc1` (stereo not drawn), the BP in test [25] was 203 mmHg and 180 mmHg and 176 mmHg.

(Values after ChEMBL document CHEMBL1122463, “2,3-dihydro-3-(1-pyrryl)spiro[benzofuran-2,4'-piperidine]s and 2,3-dihydro-3-(1-pyrryl)spiro[benzofuran-2,3'-pyrrolidine]s: novel antihypertensive agents” (1983).)
